The results in this text go back to ChEMBL document CHEMBL4038303, “Simultaneous Drug Targeting of the Promoter MYC G-Quadruplex and BCL2 i-Motif in Diffuse Large B-Cell Lymphoma Delays Tumor Growth” (J Med Chem, 2017).

For data set [1], the system named is HT. The experiment in a line: Down regulation of BLC2 mRNA level in human HT cells up to 3 uM after 24 hrs by qPCR method. The class given is functional, cell-based. The method, boiled down:
(§1)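 DLBCL lines grown in RPMI with 10% FBS (SUDHL4 15% FBS) and penicillin/streptomycin. Cells exposed for 24 h to rising concentrations up to 3 μM; DMSO as vehicle control. Total RNA isolated, target mRNA measured by TaqMan real-time qPCR, normalized to TBP and expressed relative to untreated cells; triplicate experiments, two-tailed t test.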

The species named for data set [2] is Homo sapiens. The experiment in a line: Binding affinity to c-myc G-quadruplex DNA in BCL2 and MYC translocation-positive human VAL cells assessed as downregulation of MYC protein levels up to 3 uM after 24 hrs by Western blot analysis. The method, boiled down: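 Cell lines treated 24 h with compound up to 3 μM, with untreated and DMSO-treated controls. Lysates (20 μg total protein) probed by Western blot for BCL2 or MYC with antibodies at 1:1000; actin as loading control. Blots representative of triplicate experiments.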

The species entered for data set [3] is Homo sapiens. The experiment in a line: Binding affinity to BLC2 i-motif promoter DNA in BCL2 and MYC translocation-positive human VAL cells assessed as downregulation of BLC2 mRNA levels up to 3 uM after 24 hrs by qPCR method. An outline of the steps: as §1
For data set [4], the species on record is Homo sapiens. As to the kind of experiment: Binding affinity to BLC2 i-motif promoter DNA in MYC translocation-positive and BCL2 amplification-positive human U2932 cells assessed as downregulation of BLC2 mRNA levels up to 3 uM after 24 hrs by qPCR method. The method, boiled down:
as §1

The species named for data set [5] is Homo sapiens. The experiment in a line: Binding affinity to c-myc G-quadruplex DNA in BCL2 translocation-positive human SUDHL4 cells assessed as downregulation of MYC mRNA levels after 24 hrs by qPCR method. The method, boiled down:
as §1

The species entered for data set [6] is Homo sapiens. The experiment in a line: Binding affinity to c-myc G-quadruplex DNA in BCL2 and MYC translocation-positive human VAL cells assessed as downregulation of MYC mRNA levels at 3 uM after 24 hrs by qPCR method. The method, boiled down: as §1
Data set [7] is filed under the species Homo sapiens. The experiment in a line: Binding affinity to c-myc G-quadruplex DNA in human HT cells assessed as downregulation of MYC mRNA levels at 3 uM after 24 hrs by qPCR method. The class given is cell-based. An outline of the steps:
as §1

The species named for data set [8] is Homo sapiens. The experiment in a line: Binding affinity to c-myc G-quadruplex DNA in human HT cells assessed as downregulation of MYC mRNA levels at 0.25 to 3 uM after 6 hrs by qPCR method. The format is cell-based.
Data set [9] is filed under the species Homo sapiens. The experiment in a line: Binding affinity to c-myc G-quadruplex DNA in MYC translocation-positive and BCL2 amplification-positive human U2932 cells assessed as downregulation of MYC mRNA levels at 0.25 to 3 uM after 6 hrs by qPCR method.
Data set [10] has as its system U2932. The experiment in a line: Potentiation of CPA-induced antitumor activity against human U2932 cells xenografted in SCID mouse assessed as reduction in tumor burden at 5 mg/kg, ip administered for 5 consecutive days measured up to 10 days post first treatement. The class given is functional, organism-based. The method, boiled down: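 SCID mice bearing subcutaneous left-flank U2932 xenografts (10 × 10^6 cells in saline), pair-matched by tumor volume. Test agent given ip daily for 5 days with 50 mg/kg CPA; diluent-treated and CPA-alone controls. Tumor volume estimated as a2 × b/2 from smallest and largest diameters. Grubbs' test for outliers; two-tailed Student's t test.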

Data set [11] is filed under the species Homo sapiens. As to the kind of experiment: Stabilization of c-myc G-quadruplex DNA in BCL2 translocation-positive human SUDHL4 cells assessed as potentiation of CPA-induced apoptosis by measuring increase in caspase-3 activity at 3 uM after 24 hrs in presence of NSC-59276 by AFC based fluorescence assay (reference value: 30%).
The subject of data set [12] is Mus musculus. As to the kind of experiment: Reduction in Myc mRNA level in SCID mouse xenografted with human U2932 cells at 10 mg/kg, ip administered for 5 consecutive days cotreated with CPA and NSC-59276 by qPCR method. The format is functional, organism-based. The method, boiled down:
(§2)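 Tumors from U2932 xenograft SCID mice given ip treatment daily for 5 days were harvested. Total RNA was taken from the same tumor preparations used for protein lysates, and MYC or BCL2 mRNA was quantified by TaqMan qPCR normalized to TBP. Comparisons were made with diluent-treated mice or CPA-only mice.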

Data set [13] relates to U2932. The experiment in a line: Potentiation of CPA-induced antitumor activity against human U2932 cells xenografted in SCID mouse assessed as tumor growth inhibition at 7.5 mg/kg, ip for 5 days cotreated with 10 mg/kg NSC-59276 measured on day 12 post first treatment (reference value: 67%). The format is functional. An outline of the steps:
(§3)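 U2932 DLBCL cells (10 × 10^6 in 100 μL sterile saline, viability >91%) injected subcutaneously into left flank of SCID mice (6−8 weeks, immunoglobulin ≤20 μg/mL). Mice pair-matched by tumor volume. Drugs given ip daily for 5 days, CPA 30 mg/kg; controls received all diluents. Tumor volume = a2 × b/2 (a smallest, b largest diameter); n = 5−8; Grubbs' test for outliers.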

Data set [14] has as its system U2932. The experiment in a line: Potentiation of CPA-induced antitumor activity against human U2932 cells xenografted in SCID mouse assessed as tumor growth inhibition at 7.5 mg/kg, ip for 5 days cotreated with 10 mg/kg NSC-59276 measured on day 15 post first treatment (reference value: 44%). The format is functional. An outline of the steps:
as §3

Data set [15] relates to U2932. The experiment in a line: Antitumor activity against human U2932 cells xenografted in SCID mouse assessed as reduction in tumor burden at 5 to 7.5 mg/kg, ip for 5 days cotreated with 10 mg/kg NSC-59276 measured on day 9 to 15 post first treatment. The class given is functional, organism-based. The method, boiled down:
as §3

Data set [16] deals with Mus musculus. As to the kind of experiment: Reduction in Myc mRNA level in tumor of SCID mouse xenografted with human U2932 cells at 5 to 7.5 mg/kg, ip administered for 5 consecutive days cotreated with CPA and NSC-59276 by qPCR method. The class given is functional, organism-based. The method, boiled down: as §2
Data set [17] deals with Mus musculus. As to the kind of experiment: Reduction in Bcl2 mRNA level in tumor of SCID mouse xenografted with human U2932 cells at 5 to 7.5 mg/kg, ip administered for 5 consecutive days cotreated with CPA and NSC-59276 by qPCR method. The class given is functional, organism-based. The method, boiled down: as §2
Data set [18] relates to Mus musculus. As to the kind of experiment: Toxicity in scid mouse xenografted with human U2932 cells assessed as change in body weight at 5 mg/kg, ip administered for 5 consecutive days cotreated with NSC-59276 and CPA. The class given is organism-based. The following applies: in vivo. The method, boiled down: (§4)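 SCID mice (6−8 weeks, female or male, serum immunoglobulin ≤20 μg/mL by ELISA) implanted subcutaneously in left flank with 10 × 10^6 U2932 cells in 100 μL saline; pair-matched by tumor volume; dosed ip daily for 5 days; controls received all compound diluents; tumor volume a2 × b/2; outliers by Grubbs' test; two-tailed t test with Šidák–Bonferroni correction.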

Data set [19] has as its system Mus musculus. The experiment in a line: Toxicity in scid mouse xenografted with human U2932 cells assessed as survival at 10 mg/kg, ip administered for 5 consecutive days cotreated with NSC-59276 and CPA. The format is organism-based. As to conditions: in vivo. The method, boiled down:
as §4

For data set [20], the system named is Mus musculus. The experiment in a line: Toxicity in scid mouse xenografted with human U2932 cells assessed as change in body weight at 10 mg/kg, ip administered for 5 consecutive days cotreated with NSC-59276 and CPA. The following applies: in vivo. The format is organism-based. The method, boiled down:
as §4

Data set [21] relates to Mus musculus. As to the kind of experiment: Reduction in Bcl2 mRNA level in SCID mouse xenografted with human U2932 cells at 10 mg/kg, ip administered for 5 consecutive days cotreated with CPA and NSC-59276 by qPCR method. The format is functional, organism-based. An outline of the steps: as §2

The source made the active and inactive calls. The rule behind the calls is not given here.

For the molecule `Cc1c2ccncc2c(C)c2c1[nH]c1ccc(OCCN(C)C)cc12.Cl.Cl`, the outcome in data set [1], in data set [3], in data set [4] and in [15] was inactive. Also, the outcome in [2], in data set [6], in data set [7], in [8], in data set [9] and in [10] was Active. The outcome in [12], in [16], in data set [17] and in [21] was Active. The Activity entry was “Dose-dependent effect” in data set [5]; 100% in data set [11]; “Non-Toxic” in data set [18]; “Toxic” in [19]; “Toxic” in data set [20]. For the same molecule, the TGI was 46% in [13] and 37% in data set [14].
